# In ChEMBL document CHEMBL5058577, “EUbOPEN Chemogenomics Library 2 (Multiplex)” (2022):
# Tested on: U2OS
# Experiment: Multiplex assay against U2OS
# Type: toxicity, cell-based
# Conditions: human
# In short: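 Per cents of healthy-nucleus cells form the tubulin, mitochondrial-mass and membrane-permeability phenotype values. Live cells were stained at seeding with Hoechst33342, BioTracker Green Microtubule Cytoskeleton Dye, MitoTracker Red and Annexin V Alexa Fluor 680. After compound addition they were imaged on a CQ1 microscope at 37°C and 5% CO2, and CellPathfinder machine-learning gating split them into Hoechst high-intensity objects or normal cells, normal cells into healthy, pyknosed or fragmented nuclei, and pyknosed cells into mitotic or apoptotic.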
# [1] = 12 h, 1 µM, compound concentration 1 uM, replicate 1
# [2] = 12 h, 1 µM, compound concentration 1 uM, replicate 2
# [3] = 12 h, 10 µM, compound concentration 10 uM, replicate 1
# [4] = 12 h, 10 µM, compound concentration 10 uM, replicate 2
# [5] = 24 h, 1 µM, compound concentration 1 uM, replicate 1
# [6] = 24 h, 1 µM, compound concentration 1 uM, replicate 2
# [7] = 24 h, 10 µM, compound concentration 10 uM, replicate 1
# [8] = 24 h, 10 µM, compound concentration 10 uM, replicate 2
# [9] = 48 h, 1 µM, compound concentration 1 uM, replicate 1
# [10] = 48 h, 1 µM, compound concentration 1 uM, replicate 2
# [11] = 48 h, 10 µM, compound concentration 10 uM, replicate 1
# [12] = 48 h, 10 µM, compound concentration 10 uM, replicate 2
smiles,measurement,setting,value
Cc1ccc(OCC(O)C(C)NC(C)C)c2c1CCC2.Cl (stereo unspecified),Population Apoptotic (%),[1],63%
same,Population Fragmented Nuclei (%),[1],19%
same,Population Healthy Nuclei (%),[1],66%
same,Population Hoechst High Intensity Objects (%),[1],2%
same,Population Membrane Permeable-Phenotype (%),[1],8%
same,Population Mitochondria Different-Phenotype (%),[1],3%
same,Population Mitotic Cells (%),[1],36%
same,Population Normal (%),[1],97%
same,Population Pyknosed Nuclei (%),[1],13%
same,Population Tubulin-Different-Phenotype (%),[1],4%
same,Total Cell Count,[1],222
same,Population Apoptotic (%),[2],90%
same,Population Fragmented Nuclei (%),[2],11%
same,Population Healthy Nuclei (%),[2],79%
same,Population Hoechst High Intensity Objects (%),[2],1%
same,Population Membrane Permeable-Phenotype (%),[2],7%
same,Population Mitochondria Different-Phenotype (%),[2],2%
same,Population Mitotic Cells (%),[2],9%
same,Population Normal (%),[2],98%
same,Population Pyknosed Nuclei (%),[2],8%
same,Population Tubulin-Different-Phenotype (%),[2],2%
same,Total Cell Count,[2],129
same,Population Apoptotic (%),[3],61%
same,Population Fragmented Nuclei (%),[3],30%
same,Population Healthy Nuclei (%),[3],52%
same,Population Hoechst High Intensity Objects (%),[3],5%
same,Population Membrane Permeable-Phenotype (%),[3],14%
same,Population Mitochondria Different-Phenotype (%),[3],17%
same,Population Mitotic Cells (%),[3],38%
same,Population Normal (%),[3],94%
same,Population Pyknosed Nuclei (%),[3],16%
same,Population Tubulin-Different-Phenotype (%),[3],8%
same,Total Cell Count,[3],215
same,Population Apoptotic (%),[4],80%
same,Population Fragmented Nuclei (%),[4],11%
same,Population Healthy Nuclei (%),[4],81%
same,Population Hoechst High Intensity Objects (%),[4],0%
same,Population Membrane Permeable-Phenotype (%),[4],9%
same,Population Mitochondria Different-Phenotype (%),[4],22%
same,Population Mitotic Cells (%),[4],20%
same,Population Normal (%),[4],99%
same,Population Pyknosed Nuclei (%),[4],7%
same,Population Tubulin-Different-Phenotype (%),[4],9%
same,Total Cell Count,[4],137
same,Population Apoptotic (%),[5],88%
same,Population Fragmented Nuclei (%),[5],14%
same,Population Healthy Nuclei (%),[5],75%
same,Population Hoechst High Intensity Objects (%),[5],0%
same,Population Membrane Permeable-Phenotype (%),[5],5%
same,Population Mitochondria Different-Phenotype (%),[5],3%
same,Population Mitotic Cells (%),[5],11%
same,Population Normal (%),[5],100%
same,Population Pyknosed Nuclei (%),[5],10%
same,Population Tubulin-Different-Phenotype (%),[5],4%
same,Total Cell Count,[5],255
same,Population Apoptotic (%),[6],93%
same,Population Fragmented Nuclei (%),[6],15%
same,Population Healthy Nuclei (%),[6],73%
same,Population Hoechst High Intensity Objects (%),[6],1%
same,Population Membrane Permeable-Phenotype (%),[6],3%
same,Population Mitochondria Different-Phenotype (%),[6],5%
same,Population Mitotic Cells (%),[6],6%
same,Population Normal (%),[6],98%
same,Population Tubulin-Different-Phenotype (%),[6],0%
same,Total Cell Count,[6],155
same,Population Apoptotic (%),[7],82%
same,Population Fragmented Nuclei (%),[7],26%
same,Population Healthy Nuclei (%),[7],56%
same,Population Hoechst High Intensity Objects (%),[7],3%
same,Population Membrane Permeable-Phenotype (%),[7],10%
same,Population Mitochondria Different-Phenotype (%),[7],17%
same,Population Mitotic Cells (%),[7],17%
same,Population Normal (%),[7],96%
same,Population Pyknosed Nuclei (%),[7],17%
same,Population Tubulin-Different-Phenotype (%),[7],4%
same,Total Cell Count,[7],230
same,Population Apoptotic (%),[8],92%
same,Population Fragmented Nuclei (%),[8],14%
same,Population Healthy Nuclei (%),[8],77%
same,Population Hoechst High Intensity Objects (%),[8],2%
same,Population Membrane Permeable-Phenotype (%),[8],12%
same,Population Mitochondria Different-Phenotype (%),[8],11%
same,Population Mitotic Cells (%),[8],7%
same,Population Normal (%),[8],97%
same,Population Pyknosed Nuclei (%),[8],8%
same,Population Tubulin-Different-Phenotype (%),[8],6%
same,Total Cell Count,[8],172
same,Population Apoptotic (%),[9],88%
same,Population Fragmented Nuclei (%),[9],14%
same,Population Healthy Nuclei (%),[9],73%
same,Population Hoechst High Intensity Objects (%),[9],0%
same,Population Membrane Permeable-Phenotype (%),[9],6%
same,Population Mitochondria Different-Phenotype (%),[9],4%
same,Population Mitotic Cells (%),[9],11%
same,Population Normal (%),[9],99%
same,Population Pyknosed Nuclei (%),[9],12%
same,Population Tubulin-Different-Phenotype (%),[9],3%
same,Total Cell Count,[9],377
same,Population Apoptotic (%),[10],80%
same,Population Fragmented Nuclei (%),[10],20%
same,Population Healthy Nuclei (%),[10],69%
same,Population Hoechst High Intensity Objects (%),[10],2%
same,Population Membrane Permeable-Phenotype (%),[10],5%
same,Population Mitochondria Different-Phenotype (%),[10],3%
same,Population Mitotic Cells (%),[10],20%
same,Population Normal (%),[10],97%
same,Population Pyknosed Nuclei (%),[10],10%
same,Population Tubulin-Different-Phenotype (%),[10],2%
same,Total Cell Count,[10],202
same,Population Apoptotic (%),[11],82%
same,Population Fragmented Nuclei (%),[11],23%
same,Population Healthy Nuclei (%),[11],63%
same,Population Hoechst High Intensity Objects (%),[11],4%
same,Population Membrane Permeable-Phenotype (%),[11],12%
same,Population Mitochondria Different-Phenotype (%),[11],12%
same,Population Mitotic Cells (%),[11],17%
same,Population Normal (%),[11],95%
same,Population Pyknosed Nuclei (%),[11],13%
same,Population Tubulin-Different-Phenotype (%),[11],6%
same,Total Cell Count,[11],306
same,Population Apoptotic (%),[12],77%
same,Population Fragmented Nuclei (%),[12],15%
same,Population Healthy Nuclei (%),[12],73%
same,Population Hoechst High Intensity Objects (%),[12],0%
same,Population Membrane Permeable-Phenotype (%),[12],7%
same,Population Mitochondria Different-Phenotype (%),[12],4%
same,Population Mitotic Cells (%),[12],22%
same,Population Normal (%),[12],99%
same,Population Pyknosed Nuclei (%),[12],11%
same,Population Tubulin-Different-Phenotype (%),[12],3%
same,Total Cell Count,[12],246
